Results from ChEMBL document CHEMBL1155036, “Synthesis and biological activity of some new flavonyl-2,4-thiazolidinediones” (Bioorg Med Chem, 2008).

Columns and labels:
INS1 [1] = assay: Insulinotropic activity in rat INS1 cells assessed as glucose-mediated insulin release at 1 ug/ml by radioimmunoassay relative to glucose; format: functional
In short: (§1)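 Rat INS-1 cells are grown 4–6 days to half confluence in RPMI with 10% FCS and penicillin/streptomycin. Cells are washed, then incubated 90 min at 37 °C in KRBH (10 mM HEPES, 0.5% BSA) at 5.6 mM glucose, with or without compound. Secreted insulin is measured by radioimmunoassay with a rat insulin standard and corrected for solvent (ethanol, DMSO). Results are normalized to 5.6 mM glucose = 100%. Mean ± SEM, N = 4–8; ANOVA with Newman–Keuls.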

INS1 [2] = assay: Insulinotropic activity in rat INS1 cells assessed as glucose-mediated insulin release at 10 ug/ml by radioimmunoassay relative to glucose; format: functional; in short: as §1
[3] = target: Aldo-keto reductase family 1 member B1 (Rattus norvegicus) (UniProt P07943); assay: Inhibition of rat kidney aldose reductase activity assessed as NADPH oxidation at 100 uM
In short: (§2)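 Assay in 0.067 M phosphate buffer, pH 6.2, with NADPH (2 × 10^-5 M final) and DL-glyceraldehyde substrate (5 × 10^-5 M final). The 340 nm absorbance decrease is followed for 5 min at 37 °C. Drug is added from a 10^-4 M stock in 50% DMF/50% methanol. Percent inhibition is measured at this single drug concentration, and IC50 from a concentration series. Triplicates; mean ± SD of three experiments.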

[4] = target: Aldo-keto reductase family 1 member B1 (Rattus norvegicus, UniProt P07943); assay: Inhibition of rat kidney aldose reductase activity assessed as NADPH oxidation; in short: as §2

Structure (SMILES) | Activity (INS1 [1]) [%] | Activity (INS1 [2]) [%] | inhibition [3] [%] | IC50 [4] [nM]
CCOC(=O)CN1C(=O)S/C(=C\c2ccc(-c3cc(=O)c4ccccc4o3)cc2)C1=O | 106.2 | 128.6 | 6.74 | –
O=C1NC(=O)/C(=C/c2ccc3oc(-c4ccccc4)cc(=O)c3c2)S1 | 82.55 | 158.9 | 64.9 | 683
CCOC(=O)CN1C(=O)S/C(=C\c2cccc(-c3cc(=O)c4ccccc4o3)c2)C1=O | 103.4 | 98.43 | 12.9 | –
O=C(O)CN1C(=O)S/C(=C\c2ccc(-c3cc(=O)c4ccccc4o3)cc2)C1=O | 102.4 | 91.88 | 44.6 | –
COc1ccc(Cl)cc1C(=O)NCCc1ccc(S(=O)(=O)NC(=O)NC2CCCCC2)cc1 [GLYBURIDE] | 179.6 | – | – | –
O=C(O)CN1C(=O)S/C(=C\c2ccc3oc(-c4ccccc4)cc(=O)c3c2)C1=O | 101.3 | 80.92 | 56.3 | 852
O=C(O)CN1C(=O)S/C(=C\c2cccc(-c3cc(=O)c4ccccc4o3)c2)C1=O | 98.1 | 84.09 | 86.6 | 415
CCOC(=O)CN1C(=O)S/C(=C\c2ccc3oc(-c4ccccc4)cc(=O)c3c2)C1=O | 93.28 | 98.52 | 14.4 | –
O=C1NC(=O)/C(=C/c2ccc(-c3cc(=O)c4ccccc4o3)cc2)S1 | 55.7 | 23.79 | 88.7 | 432
O=C1NC(=O)/C(=C/c2cccc(-c3cc(=O)c4ccccc4o3)c2)S1 | 79.76 | 18.95 | 22.1 | –
